In ChEMBL document CHEMBL1649111, “Restoration of susceptibility of intracellular methicillin-resistant Staphylococcus aureus to beta-lactams: comparison of strains, cells, and antibiotics” (Antimicrob Agents Chemother, 2008):

What was measured:
[1] = Chemical stability of the compound assessed as compound remaining after 24 hrs in PBS buffer by HPLC analysis at pH 7.4; type: physicochemical; conditions: read-out: Activity
How it was run: (§1)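 Drug at 50 mg/liter initial concentration incubated 24 h at 37°C in buffered medium at pH 7.4 or 5.5. Remaining drug measured by HPLC signal disappearance; mobile phase 25 mM phosphate buffer pH 6.7 with acetonitrile (75:25).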

THP-1 = test: Ratio of intracellular to extracellular drug level in human THP1 cells at 250 mg/L after 24 hrs; type: ADME, cell-based; conditions: thp-1, 24 h
How it was run: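 THP-1 cells incubated 24 h at 250 mg/liter extracellular drug. Cell lysates assayed microbiologically with MSSA ATCC 25923; content expressed per mg total protein. Cellular/extracellular ratio calculated assuming cell volume of 5 μl per mg protein.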

[2] = Chemical stability of the compound assessed as compound remaining after 24 hrs PBS buffer by HPLC analysis at pH 5.5; type: physicochemical; conditions: read-out: Activity; how it was run: as §1

SMILES | remaining at 24 h [1] | Ratio (THP-1) | remaining at 24 h [2]
C[C@@H](O)[C@H]1C(=O)N2C(C(=O)O)=C(SCCN=CN)C[C@H]12 [IMIPENEM ANHYDROUS] | 39.3% | 0.05 | 30.5%
C[C@@H](O)[C@H]1C(=O)N2C(C(=O)O)=C(S[C@@H]3CN[C@H](C(=O)N(C)C)C3)[C@H](C)[C@H]12 [MEROPENEM] | 49.3% | 0.2 | 40.3%
Cc1onc(-c2ccccc2)c1C(=O)N[C@@H]1C(=O)N2[C@@H]1SC(C)(C)[C@@H]2C(=O)O [OXACILLIN] | 94.2% | 0.2 | 91.8%
